Assay outcomes deposited in PubChem by Broad Institute.
A selection: hits, their analogues and other compounds. The true share with any hit is near 4.4%.
HSF-1 act: HSF-1 activators, primary screen, NIH3T3-HGL cells, MG132 stress, luminescence, single point | NIH3T3-HGL HSF-1 luciferase reporter, 8 h; 100% = twice DMSO control signal | activation, % at 9 µM | 1.7% of 300,000 active | AID 504408, 2011;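 active = mean replicate activation of at least 50% with a set share of replicates each reaching 50%; inconclusive = only one of those two conditions met; inactive = mean below 50% and too few replicates reaching it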
HSF1 inh: HSF1 inhibitors in luciferase reporter cells, primary screen, cell-based, NIH3T3, luminescence. NIH3T3-HGL HSE-luciferase, MG132-induced, luminescence 8 h; active compounds read low. activity change, negative = inhibition, % at 7.5 µM (by protocol). 0.77% of 300,000 active. AID 2098, 2009;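 active = more than half of replicate wells show activity change below -50%, luminescence cut by over half; inconclusive = some wells, but at most half, below -50%; inactive = no replicate well below -50%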;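 also: luciferase reports HSF-1 transcriptional activity via heat shock element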
T cruzi repl: inhibitors of intracellular T. cruzi growth, primary screen, luminescence, NIH3T3 host cells. 1.4% of 300,000 active. inhibition, % (no concentration beside the values). AID 1885, 2009. T. cruzi beta-gal in NIH3T3, 90 h;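 active = mean inhibition across valid replicates above about 55%, limit read from the data; inconclusive = mean below that limit but half or more replicates reach it; inactive = mean below it, under half of replicates reach it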;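 also: signal also drops with host cell toxicity which is not excluded here; higher percent means less beta-gal luminescence so fewer parasites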
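System: NIH/3T3 fibroblasts plus reporter T. cruzi. Medium: DMEM plus 2% FBS. Probe or stimulus: 5000 reporter trypomastigotes per well. Compound: single 50 nL compound addition per well in DMSO. Incubation: co-culture of at least 90 h after 3 h attachment. Detection: GalScreen β-gal luminescence, detergent lysis, 60 min. Evaluation: parasite load inhibition, %.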
HIF activator: HIF pathway transcriptional activators, primary screen, cell-based, U2OS HRE-luciferase, luminescence | U2OS HRE-luciferase reporter; normalized: DMSO 0%, desferrioxamine 100% | activation, % at 7.5 µM (by protocol) | 0.32% of 300,000 active;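 active = mean activation of at least 10% of the iron chelator positive control signal, with at least half of replicates also reaching 10%; inconclusive = mean and replicate majority disagree about reaching 10%; inactive = mean and most replicates under 10%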
Calb FLC: C. albicans growth inhibition with fluconazole, primary screen, CaCi-2 strain, Alamar Blue fluorescence. C. albicans CaCi-2 + fluconazole, 48 h. growth inhibition, % (test concentration not listed). 0.57% of 300,000 active;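 active = growth inhibition above about 58% in most replicates, limit read from the data, passing the limit was not always enough; inconclusive = exactly half the replicates above a set limit; inactive = most replicates below a set limit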;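 also: all wells also contain fluconazole at 8 µg/ml as a sub-toxic cotreatment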
Large screens that a line does not name were inactive.

Cc1ccc(S(=O)(=O)CCC(=O)Nc2ccc(Br)cc2)cc1	HSF1 inh -67
COc1ccc(CCNS(=O)(=O)c2ccc(Br)s2)cc1	none
COCc1ccc(C(=O)N2CCCC(Nc3ccc(F)c(F)c3)C2)s1 (stereo not given)	none
CCn1c(/C=C/c2c[nH]c3ccccc23)nc2ccccc2c1=O	HSF-1 act 81
Cc1cc(N2CCC(C)CC2)n2ncc(-c3ccccc3)c2n1	HSF1 inh -79
O=C(Nc1nc(-c2cc3ccccc3o2)cs1)c1ccc(S(=O)(=O)N2CCCC2)cc1	T cruzi repl 66
C=CCn1c(C)cc(C(=O)COc2ccc(C)nc2[N+](=O)[O-])c1C	HSF1 inh -53.7
COc1ccc(NC(=O)CCc2nnc3ccc(N4CCC(C)CC4)nn23)cc1OC	HSF1 inh -71
O=C(Nc1ccc(Cl)c(Cl)c1)Nc1ccccc1O	HSF-1 act 92
Cc1ccc(-c2csc(NC(=O)CN3CCOCC3)n2)cc1C	none
Cc1cc(C(=O)COC(=O)c2cccnc2Cl)c(C)n1CC1CCCO1 (stereo not given)	HSF1 inh -77
COc1ccc2cc(C(=O)NCc3ccco3)c(=Nc3ccc(C(=O)O)cc3)oc2c1	HSF1 inh -63.0
Cc1ccccc1OCCCC(=O)Nc1ccccc1C(F)(F)F	HSF-1 act 91
CCOC(=O)c1cc(C#N)c(N2CCN(c3ccc(OC)cc3)CC2)[nH]c1=O	Calb FLC 92
Cc1ccc(-c2ccnc(-c3ccc(O)cc3)n2)cc1	HSF-1 act 65
CC1(C(=O)OCC(=O)N2c3ccccc3Sc3ccccc32)CC1(Cl)Cl (stereo not given)	none (no result: HSF-1 act, HSF1 inh)
CC(C)(C)C1C/C(=C/c2ccccn2)C(=O)/C(=C/c2ccccn2)C1 (stereo not given)	none
CCCNC(=O)c1ccc2c(=O)c(O)c(C)[nH]c2c1	none
CC(C)(C)c1ccccc1NC(=O)c1c(O)c2cccc3c2n(c1=O)CC3	T cruzi repl inconclusive, Calb FLC 81.8
COc1ccc(N(CC(=O)NCc2ccc(F)cc2)C(=O)Cn2nnc(-c3ccc(C)o3)n2)cc1OC	HSF1 inh -87
CCCn1c(SCC(=O)N2CCc3ccccc3C2)nc2c1c(=O)n(C)c(=O)n2C	HIF activator 735
Cc1cc(NC(=O)COC(=O)[C@@H](NS(=O)(=O)c2ccc(Br)cc2)C(C)C)no1	Calb FLC 111
Cc1ccc(NC(=O)Cc2c(C(=O)O)n(C)c3ccccc23)cc1F	none
O=C(N/N=C/c1cc(Br)c(Br)o1)c1ccc2c(c1)OCCO2	Calb FLC 85
O=C(NCCCn1ccnc1)/C(=C/c1ccco1)NC(=O)c1ccccc1	HSF-1 act 62, Calb FLC inconclusive
CCCCCCCOc1ccc(OC(=O)c2cccnc2)cc1	T cruzi repl 57
CN(C)c1ccc(CC(=O)c2nc3ccccc3s2)cc1	HSF-1 act 56
CCOC(=O)Cn1c(=O)c(C#N)cn(C(C)C)c1=O	none
COc1ccc(-n2c(CCc3ccccc3)nnc2SCC(=O)c2ccc(Cl)cc2)cc1	none
O=C(Nc1ncc(Cc2cccc(Cl)c2)s1)c1cccs1	none
COc1ccccc1C(=O)NCC(=O)N/N=C/c1ccc2c(c1)OCO2	HSF1 inh -73
O=C(Nc1nc2cc3c(cc2s1)OCCO3)C1=COCCO1	HSF1 inh -66
Cc1ccc(N(C(=O)c2ccco2)C(C(=O)NC2CCCC2)c2cccnc2)cc1 (stereo not given)	none
CC(C)c1ccc2oc(-c3ccc(NC(=O)c4ncn[nH]4)cc3)nc2c1	Calb FLC 88.1
CCC(C)c1ccc2oc(-c3ccc(NC(=O)c4ncn[nH]4)cc3)nc2c1 (stereo not given)	none
COc1ccc(/C=C/c2nc(S(=O)(=O)c3ccccc3)c(NCCCN(C)C)o2)cc1OC	none
Cc1csc(SCC(=O)Nc2cccc(S(=O)(=O)N3CCCC3)c2)n1	Calb FLC inconclusive
CN(C)c1ccc(Nc2ncnc3ccc(Br)cc23)cc1	HSF1 inh -53
O=C(CN1CCN(CC(=O)Nc2ccccc2Cc2ccccc2)CC1)Nc1ccccc1Cl	none
CC(C)n1c(=S)[nH]c2scc(-c3cccs3)c2c1=O	none
O=C(C1CCC(Cn2c(=S)[nH]c3ccccc3c2=O)CC1)N1CCOCC1 (stereo not given)	none
CCN(CC)CCN1C(=O)C(=O)/C(=C(/O)c2ccc(S(=O)(=O)N3CCOCC3)cc2)C1c1ccc(C(C)(C)C)cc1 (stereo not given)	none
C/C(Cn1cnc([N+](=O)[O-])n1)=N\NC(=O)c1ccccc1F	HSF-1 act inconclusive, T cruzi repl 75
CCOc1ccc(CC(=O)Nc2ccc(NC(=O)c3ccco3)cc2)cc1OCC	none
Cc1ccccc1CN(C)CCc1ccccn1	none
Cc1ccc(OCc2cc(C(=O)N(C)CCc3ccccn3)no2)cc1C	none
Cc1ccc(-n2[nH]c(C)c(/C=N/NC(=O)c3ccc([N+](=O)[O-])cc3)c2=O)c(C)c1	Calb FLC 103.2
Cc1ccc(S(=O)(=O)CCC(=O)OC(C)C(=O)NC2CCCCC2C)cc1 (stereo not given)	none
CCn1c2ccccc2c2cc(CNCCCN3CCOCC3)ccc21	T cruzi repl 61
COc1cc(/C=C(/C#N)c2ccc(C)cc2)ccc1Oc1ccc([N+](=O)[O-])cn1	T cruzi repl 71
O=C(N/N=C/c1cccnc1)c1cccc(Cl)c1	none
Cc1nc(Cl)c(C(=O)NCCc2ccccc2)c(C)c1[N+](=O)[O-]	none
CC1Cc2ccccc2N1C(=O)CSc1ncc(-c2ccc(F)cc2)n1C (stereo not given)	HSF-1 act 67
CC[n+]1c(/C=C/N(C)c2ccccc2)oc2ccccc21	T cruzi repl 78
CCOc1ccccc1NC(=O)C(=O)NCCC1=CCCCC1	none
COC(=O)c1c(C)[nH]c(C(=O)/C=C/c2ccccc2)c1C	HSF-1 act 59
COc1ccccc1Oc1coc2cc(OCC(N)=O)ccc2c1=O	none
CN(C)S(=O)(=O)Oc1ccccc1C(=O)Nc1ccc(F)cc1F	none
COc1ccc(C(=O)N/N=C/C(Br)=C/c2ccccc2)cc1	HSF-1 act 148
CCOc1ccc(/C=N/NC(=O)c2cc(-c3cccn3C)n[nH]2)cc1	none
COc1cccc(OCCCn2cc(/C=C3/C(=N)N4C=C(C)SC4=NC3=O)c3ccccc32)c1	T cruzi repl 57
Cc1ccc(NC(=S)N(CCCN2CCCC2)Cc2cccn2Cc2ccc(Cl)cc2)cc1C	none
O=C(c1ccccc1)c1ccc(NCCCn2ccnc2)c([N+](=O)[O-])c1	T cruzi repl 56
